Assay results from PMC6542364 (Journal of the American Chemical Society, 2019).

Test system: HS-5 cells
Experiment: 3D cell spheroid formation from a 2D cell sheet
Type: cell-based
Conditions: co-incubation with pD1-B 200 μM, biotin e.g. 500 μM, 24 h
How it was run: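 HS-5 fibroblast monolayers were kept in culture medium with the test compound at 200 μM for 24 h, with medium alone as control. In the competition arm, free biotin at 500 μM was co-incubated with the test compound. Cell clustering and spheroid formation were recorded by optical imaging.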

For O=C(O)CCCC[C@@H]1SC[C@@H]2NC(=O)N[C@@H]21 [biotin], the “effect of competing biotin on pD1-B-induced cell spheroid formation” value was “blocks the formation of cell spheroids in a concentration dependent manner”.
